# Experimental data published in ChEMBL document CHEMBL4765405, “Design, synthesis and biological activities of novel pleuromutilin derivatives with a substituted triazole moiety as potent antibacterial agents” (Eur J Med Chem, 2020).
# Active and inactive are the calls of the source. The calls are words filed in the database; no cut-off is given here.
# Key:
# Staphylococcus aureus [1] = experiment: Antibacterial activity against methicillin-resistant Staphylococcus aureus ATCC 43300 after 24 hrs by CLSI based broth micro dilution method; assay type: functional
# Summary of the method: (§1)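 Broth microdilution run per CLSI. MRSA ATCC 43300 served as the QC strain, with the CLSI QC range as reference. S. aureus AD3 and 144 are clinical isolates from Guangdong Province. Pleuromutilin and tiamulin were run as reference drugs.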
# Staphylococcus aureus [2] = experiment: Antibacterial activity against Staphylococcus aureus ATCC 29213 after 24 hrs by CLSI based broth micro dilution method; assay type: functional; summary of the method: as §1
# Staphylococcus aureus [3] = experiment: Antibacterial activity against Staphylococcus aureus AD3 after 24 hrs by CLSI based broth micro dilution method; assay type: functional
# Summary of the method: (§2)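 CLSI broth microdilution MIC against S. aureus ATCC 43300 (MRSA), ATCC 29213, clinical isolates AD3 and 144 (Guangdong Province), and E. coli ATCC 25922; ATCC 43300 served as QC strain, with the CLSI quality control range as reference.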
# Staphylococcus aureus [4] = experiment: Antibacterial activity against Staphylococcus aureus 144 after 24 hrs by CLSI based broth micro dilution method; assay type: functional; summary of the method: as §1
# Escherichia coli [5] = experiment: Antibacterial activity against Escherichia coli ATCC 25922 after 24 hrs by CLSI based broth micro dilution method; assay type: functional; summary of the method: as §2
# Staphylococcus aureus [6] = experiment: Bactericidal activity against methicillin-resistant Staphylococcus aureus ATCC 43300 preincubated 16 to 20 hrs followed by subculturing and measured after over night; assay type: functional
# Summary of the method: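 MBC determined by the CLSI broth microdilution method against MRSA ATCC 43300, with ATCC 43300 also serving as the QC strain. Pleuromutilin and tiamulin were reference drugs.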
# Staphylococcus aureus [7] = experiment: Bactericidal activity against Staphylococcus aureus ATCC 29213 preincubated 16 to 20 hrs followed by subculturing and measured after over night; assay type: functional
# Summary of the method: (§3)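 MBC by CLSI broth microdilution on the same strain panel: S. aureus ATCC 43300, ATCC 29213, clinical isolates AD3 and 144, E. coli ATCC 25922; ATCC 43300 served as QC strain.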
# Staphylococcus aureus [8] = experiment: Bactericidal activity against Staphylococcus aureus AD3 preincubated 16 to 20 hrs followed by subculturing and measured after over night; assay type: functional; summary of the method: as §3
# Staphylococcus aureus [9] = experiment: Bactericidal activity against Staphylococcus aureus 144 preincubated 16 to 20 hrs followed by subculturing and measured after over night; assay type: functional; summary of the method: as §3
# Escherichia coli [10] = experiment: Bactericidal activity against Escherichia coli ATCC 25922 preincubated 16 to 20 hrs followed by subculturing and measured after over night; assay type: functional; summary of the method: as §3
# [11] = Ratio of MBC for bactericidal activity against methicillin-resistant Staphylococcus aureus ATCC 43300 to MIC for antibacterial activity against methicillin-resistant Staphylococcus aureus ATCC 4330; assay type: functional
# Staphylococcus aureus [12] = experiment: Bactericidal activity against methicillin-resistant Staphylococcus aureus ATCC 43300 assessed as reduction in bacterial growth at > 8 time of MIC concentration preincubated up to 24 hrs followed by subculturing and measured after 20 hrs by time-kill assay; assay type: functional, organism-based; settings: time hrs <=44
Structure (SMILES),MIC (Staphylococcus aureus [1]) [µg/mL],MIC (Staphylococcus aureus [2]) [µg/mL],MIC (Staphylococcus aureus [3]) [µg/mL],MIC (Staphylococcus aureus [4]) [µg/mL],MIC (Escherichia coli [5]) [µg/mL],MBC (Staphylococcus aureus [6]) [µg/mL],MBC (Staphylococcus aureus [7]) [µg/mL],MBC (Staphylococcus aureus [8]) [µg/mL],MBC (Staphylococcus aureus [9]) [µg/mL],MBC (Escherichia coli [10]) [µg/mL],Ratio [11],Activity (Staphylococcus aureus [12])
C=C[C@]1(C)C[C@@H](OC(=O)CSc2ccccc2NC(=O)Cn2cc(CN3CCN(c4cccc(C)c4)CC3)nn2)[C@]2(C)[C@H](C)CC[C@]3(CCC(=O)[C@H]32)[C@@H](C)[C@@H]1O,1,1,2,1,> 32,1,2,4,8,> 32,1,–
C=C[C@]1(C)C[C@@H](OC(=O)CSc2ccccc2NC(=O)Cn2cc(CN3CCN(c4cccc([N+](=O)[O-])c4)CC3)nn2)[C@]2(C)[C@H](C)CC[C@]3(CCC(=O)[C@H]32)[C@@H](C)[C@@H]1O,0.125,0.25,0.25,0.25,> 32,0.25,0.25,0.5,0.5,> 32,1,Active
C=C[C@]1(C)C[C@@H](OC(=O)CSc2ccccc2NC(=O)Cn2cc(CN3CCN(c4ccccc4Cl)CC3)nn2)[C@]2(C)[C@H](C)CC[C@]3(CCC(=O)[C@H]32)[C@@H](C)[C@@H]1O,1,1,2,2,> 32,2,2,2,4,> 32,1,–
C=C[C@]1(C)C[C@@H](OC(=O)CSc2ccccc2NC(=O)Cn2cc(CN3CCN(c4cccc(F)c4)CC3)nn2)[C@]2(C)[C@H](C)CC[C@]3(CCC(=O)[C@H]32)[C@@H](C)[C@@H]1O,1,0.5,0.5,1,> 32,2,0.5,1,2,> 32,1,–
C=C[C@]1(C)C[C@@H](OC(=O)CSc2ccccc2NC(=O)Cn2cc(CN3CCC(CCO)CC3)nn2)[C@]2(C)[C@H](C)CC[C@]3(CCC(=O)[C@H]32)[C@@H](C)[C@@H]1O,0.5,0.5,1,0.5,> 32,1,0.5,1,0.5,> 32,1,–
C=C[C@]1(C)C[C@@H](OC(=O)CSc2ccccc2NC(=O)Cn2cc(CN3CCCCC3)nn2)[C@]2(C)[C@H](C)CC[C@]3(CCC(=O)[C@H]32)[C@@H](C)[C@@H]1O,0.5,0.5,0.5,1,> 32,2,0.5,0.5,1,> 32,1,–
C=C[C@]1(C)C[C@@H](OC(=O)CSc2ccccc2NC(=O)Cn2cc(CN3CCN(c4ccccc4OC)CC3)nn2)[C@]2(C)[C@H](C)CC[C@]3(CCC(=O)[C@H]32)[C@@H](C)[C@@H]1O,0.5,1,1,1,> 32,1,2,2,4,> 32,1,–
C=C[C@]1(C)C[C@@H](OC(=O)CSc2ccccc2NC(=O)Cn2cc(CN3CCN(c4cccc(O)c4)CC3)nn2)[C@]2(C)[C@H](C)CC[C@]3(CCC(=O)[C@H]32)[C@@H](C)[C@@H]1O,0.25,0.25,0.25,0.5,> 32,0.5,0.5,0.5,1,> 32,1,–
C=C[C@]1(C)C[C@@H](OC(=O)CSc2ccccc2NC(=O)Cn2cc(CN3CCN(c4ccccc4F)CC3)nn2)[C@]2(C)[C@H](C)CC[C@]3(CCC(=O)[C@H]32)[C@@H](C)[C@@H]1O,1,0.5,0.5,1,> 32,2,1,1,1,> 32,1,–
C=C[C@]1(C)C[C@@H](OC(=O)CSc2ccccc2NC(=O)Cn2cc(CN3CCN(c4ccccc4)CC3)nn2)[C@]2(C)[C@H](C)CC[C@]3(CCC(=O)[C@H]32)[C@@H](C)[C@@H]1O,0.5,0.5,0.5,1,> 32,0.5,0.5,1,2,> 32,1,–
C=C[C@]1(C)C[C@@H](OC(=O)CSc2ccccc2NC(=O)Cn2cc(CN3CCN(c4ccc(C)cc4)CC3)nn2)[C@]2(C)[C@H](C)CC[C@]3(CCC(=O)[C@H]32)[C@@H](C)[C@@H]1O,1,0.5,1,1,> 32,4,0.5,2,2,> 32,1,–
C=C[C@]1(C)C[C@@H](OC(=O)CSc2ccccc2NC(=O)Cn2cc(CN3CCN(c4ccc([N+](=O)[O-])cc4)CC3)nn2)[C@]2(C)[C@H](C)CC[C@]3(CCC(=O)[C@H]32)[C@@H](C)[C@@H]1O,0.125,0.125,0.25,0.25,> 32,0.25,0.125,0.5,0.25,> 32,1,Active
